Experimental data from ChEMBL document CHEMBL1641377, “Discovery of novel, potent, selective, and orally active human glucagon receptor antagonists containing a pyrazole core” (Bioorg Med Chem Lett, 2011).
The source made the active and inactive calls. No cut-off for these calls is given here.

Assays:
Rattus norvegicus = experiment: Dose normalized AUC in rat at 2 mg/kg, po; type: ADME, organism-based; design: dose 2 mg/kg, route oral; conditions: in vivo
Mus musculus [1] = experiment: In vivo occupancy of human GCGR transfected in mouse at 10 mg/kg after 8 hrs; type: functional
Summary of the method: (§1)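 In vivo receptor occupancy measured in hGCGR transgenic mice after oral dosing, at 1 h post-dose (30 and 10 mpk) and in a separate experiment at 1, 3 and 8 h after 10 mpk.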

[2] = Plasma concentration in rhesus monkey at 0.3 mg/kg, po after 4 hrs; type: ADME, organism-based, Macaca mulatta; design: dose 0.3 mg/kg, route oral
Summary of the method: (§2)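 Overnight-fasted rhesus monkeys received the oral dose 4 h before the glucagon challenge (15 µg/kg im, time zero). Plasma drug level was sampled at the time of the challenge (t = 0, n = 4). Plasma glucose was then followed every 10 min and expressed as the change from time zero.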

[3] = Antagonist activity at rhesus monkey GCGR assessed as inhibition of glucagon-induced cAMP accumulation; type: functional, Macaca mulatta
Uncharacterized protein = Uncharacterized protein (Canis lupus familiaris, UniProt A0A8I3N355); experiment: Antagonist activity at dog GCGR assessed as inhibition of glucagon-induced cAMP accumulation; type: functional
[4] = Half life in rhesus monkey at 0.5 mg/kg, iv and 2 mg/kg, po; type: ADME, organism-based, Macaca mulatta; conditions: in vivo
Glucagon receptor [5] = target: Glucagon receptor (Rattus norvegicus, UniProt P30082); experiment: Antagonist activity at rat GCGR assessed as inhibition of glucagon-induced cAMP accumulation; type: functional
[6] = Plasma concentration in rhesus monkey at 1 mg/kg, po after 4 hrs; type: ADME, organism-based, Macaca mulatta; design: dose 1 mg/kg, route oral; summary of the method: as §2
Cytochrome P450 2D6 = Cytochrome P450 2D6 (Homo sapiens, UniProt P10635); experiment: Inhibition of CYP2D6; type: ADME
[7] = Bioavailability in dog at 0.5 mg/kg, iv and 2 mg/kg, po; type: ADME, organism-based, Canis lupus familiaris; conditions: in vivo
Mus musculus [8] = experiment: Antihyperglycemic activity in streptozotocin-induced diabetes mouse model assessed as decrease in blood glucose AUC level at 30 mg/kg, po after 4 weeks; type: functional; conditions: 672 h
Summary of the method: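 Diabetic model: hGCGR transgenic mice on high-fat diet for eight weeks, streptozotocin-treated during the last four weeks; single oral dose, blood glucose AUC over 2–6 h measured.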

[9] = Plasma clearance in dog at 0.5 mg/kg, iv and 2 mg/kg, po; type: ADME, organism-based, Canis lupus familiaris
Canis familiaris = experiment: Dose normalized AUC in dog at 2 mg/kg, po; type: ADME, organism-based, Canis lupus familiaris; design: dose 2 mg/kg, route oral; conditions: in vivo
[10] = Cmax in dog at 2 mg/kg, po; type: ADME, organism-based, Canis lupus familiaris; design: dose 2 mg/kg, route oral; conditions: in vivo
[11] = Cmax in rat at 2 mg/kg, po; type: ADME, organism-based; design: dose 2 mg/kg, route oral; conditions: in vivo
Mus musculus [12] = experiment: Antidiabetic activity in transgenic mouse expressing human GCGR assessed as inhibition of glucagon-induced blood glucose excursion at 10 mg/kg, po administered 60 mins before glucagon challenge measured after 48 mins; type: functional, organism-based; design: dose 10 mg/kg
Summary of the method: (§3)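 hGCGR transgenic mice (only functional receptor is human GCGR), 9 per group, given compound orally, then glucagon 15 µg/kg IP 60 min later (one arm dosed 30 mpk three hours before challenge); blood glucose monitored at 12, 24, 36 and 48 min after glucagon.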

[13] = Half life in dog at 0.5 mg/kg, iv and 2 mg/kg, po; type: ADME, organism-based, Canis lupus familiaris; conditions: in vivo
Rhesus monkey [14] = experiment: Dose normalized AUC in rhesus monkey at 2 mg/kg, po; type: ADME, organism-based, Macaca mulatta; design: dose 2 mg/kg, route oral; conditions: in vivo
[15] = Plasma clearance in rhesus monkey at 0.5 mg/kg, iv and 2 mg/kg, po; type: ADME, organism-based, Macaca mulatta
[16] = Half life in rat at 1 mg/kg, iv and 2 mg/kg, po; type: ADME, organism-based; conditions: in vivo
Mus musculus [17] = experiment: Dose normalized AUC in mouse at 2 mg/kg, po; type: ADME, organism-based; design: dose 2 mg/kg, route oral; conditions: in vivo
Mus musculus [18] = experiment: Antidiabetic activity in transgenic mouse expressing human GCGR assessed as inhibition of glucagon-induced blood glucose excursion at 30 mg/kg, po administered 3 hrs before glucagon challenge measured after 48 mins; type: functional, organism-based; design: dose 30 mg/kg; summary of the method: as §3
Mus musculus [19] = experiment: In vivo occupancy of human GCGR transfected in mouse at 10 mg/kg, po after 1 hr; type: functional; summary of the method: as §1
[20] = Drug level in blood of transgenic mouse expressing human GCGR at 30 mg/kg, po after 120 mins; type: ADME, organism-based; design: dose 30 mg/kg, route oral; conditions: read-out: Drug uptake
Summary of the method: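 Blood drug concentration sampled in hGCGR transgenic mice during the oral glucagon-challenge pharmacodynamic assay at 45 and 120 min post dose, 10 and 30 mpk groups, n = 3 per group.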

Oryctolagus cuniculus = organism: Oryctolagus cuniculus; experiment: Binding affinity to DLZ-sensitive rabbit calcium channel up to 10 uM
[21] = Half life in mouse at 1 mg/kg, iv and 2 mg/kg, po; type: ADME, organism-based; conditions: in vivo
Homo sapiens = organism: Homo sapiens; experiment: Binding affinity to human sodium channel up to 10 uM
[22] = Volume of distribution at steady state in rhesus monkey at 0.5 mg/kg, iv and 2 mg/kg, po; type: ADME, organism-based, Macaca mulatta; conditions: in vivo, read-out: Vdss
Glucagon receptor [23] = target: Glucagon receptor (Homo sapiens, UniProt P47871); experiment: Antagonist activity at human GCGR expressed in CHO cells assessed as inhibition of glucagon-induced cAMP accumulation; type: functional, cell-based
Summary of the method: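 Inhibition of glucagon-induced cAMP accumulation in CHO cells transfected with human GCGR; IC50 derived, n given where replicated.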

Rhesus monkey [24] = experiment: Antidiabetic activity in rhesus monkey assessed as inhibition of glucagon-induced blood glucose excursion at 1 to 10 mg/kg, po administered 4 hrs before glucagon challenge measured after 4 hrs; type: functional, organism-based; conditions: Macaca mulatta
Summary of the method: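 Overnight-fasted rhesus monkeys dosed with vehicle or compound 4 h before challenge; glucagon 15 µg/kg im at time zero, plasma glucose monitored every 10 min and expressed as change from time zero per group.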

[25] = target: Pituitary adenylate cyclase-activating polypeptide type I receptor (Homo sapiens, UniProt P41586); experiment: Antagonist activity at human PACAPR1 expressed in CHO cells assessed as inhibition of glucagon-induced cAMP accumulation; type: functional, cell-based
Mus musculus [26] = experiment: In vivo occupancy of human GCGR transfected in mouse at 30 mg/kg, po after 1 hr; type: functional; summary of the method: as §1
[27] = target: T1, Gastric inhibitory polypeptide receptor (Homo sapiens, UniProt P48546); experiment: Antagonist activity at human GIPR expressed in CHO cells assessed as inhibition of glucagon-induced cAMP accumulation; type: functional, cell-based
T1 sequence (P48546 whole entry): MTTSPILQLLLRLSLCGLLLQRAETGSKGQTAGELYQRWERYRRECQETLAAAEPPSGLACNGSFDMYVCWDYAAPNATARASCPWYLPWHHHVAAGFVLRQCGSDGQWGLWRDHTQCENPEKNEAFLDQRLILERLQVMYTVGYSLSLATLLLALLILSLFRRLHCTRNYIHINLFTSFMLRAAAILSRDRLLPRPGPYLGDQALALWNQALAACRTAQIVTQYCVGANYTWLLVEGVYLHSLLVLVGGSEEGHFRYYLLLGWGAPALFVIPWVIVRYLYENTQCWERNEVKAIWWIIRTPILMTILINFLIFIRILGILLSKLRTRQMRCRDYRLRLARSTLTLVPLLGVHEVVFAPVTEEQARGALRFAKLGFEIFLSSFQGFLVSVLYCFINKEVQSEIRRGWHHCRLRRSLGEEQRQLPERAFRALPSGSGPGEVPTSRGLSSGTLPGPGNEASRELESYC

[28] = Blood clearance in mouse at 1 mg/kg, iv and 2 mg/kg, po; type: ADME, organism-based
Mus musculus [29] = experiment: In vivo occupancy of human GCGR transfected in mouse at 10 mg/kg after 1 hr; type: functional; summary of the method: as §1
[30] = Plasma clearance in rat at 1 mg/kg, iv and 2 mg/kg, po; type: ADME, organism-based

Sequence of Uncharacterized protein (A0A8I3N355 whole entry): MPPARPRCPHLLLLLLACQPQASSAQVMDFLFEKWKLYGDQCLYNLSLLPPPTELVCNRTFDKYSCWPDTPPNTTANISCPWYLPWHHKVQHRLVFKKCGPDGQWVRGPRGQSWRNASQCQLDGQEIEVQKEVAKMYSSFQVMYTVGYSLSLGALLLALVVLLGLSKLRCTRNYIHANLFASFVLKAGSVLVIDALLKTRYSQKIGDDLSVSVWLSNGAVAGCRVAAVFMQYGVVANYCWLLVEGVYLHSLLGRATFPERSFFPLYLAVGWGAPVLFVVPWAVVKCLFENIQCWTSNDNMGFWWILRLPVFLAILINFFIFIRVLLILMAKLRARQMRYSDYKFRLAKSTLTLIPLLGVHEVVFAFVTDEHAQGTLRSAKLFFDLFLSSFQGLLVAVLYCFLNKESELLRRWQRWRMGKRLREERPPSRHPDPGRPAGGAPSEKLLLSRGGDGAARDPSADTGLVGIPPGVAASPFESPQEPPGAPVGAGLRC
Sequence of Pituitary adenylate cyclase-activating polypeptide type I receptor (P41586 whole entry): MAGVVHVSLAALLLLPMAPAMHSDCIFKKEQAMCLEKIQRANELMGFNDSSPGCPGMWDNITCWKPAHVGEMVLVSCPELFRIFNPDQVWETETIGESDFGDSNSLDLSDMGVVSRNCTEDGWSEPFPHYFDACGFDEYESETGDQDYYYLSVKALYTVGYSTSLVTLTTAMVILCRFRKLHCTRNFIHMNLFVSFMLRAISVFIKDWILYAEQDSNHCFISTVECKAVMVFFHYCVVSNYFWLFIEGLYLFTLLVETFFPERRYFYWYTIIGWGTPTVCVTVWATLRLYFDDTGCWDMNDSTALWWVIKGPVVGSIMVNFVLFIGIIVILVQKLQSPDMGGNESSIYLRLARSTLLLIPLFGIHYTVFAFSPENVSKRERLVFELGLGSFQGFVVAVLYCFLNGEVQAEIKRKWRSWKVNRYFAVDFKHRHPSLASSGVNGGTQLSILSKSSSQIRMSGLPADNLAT
Sequence of Glucagon receptor (Rattus norvegicus, UniProt P30082) (P30082 whole entry): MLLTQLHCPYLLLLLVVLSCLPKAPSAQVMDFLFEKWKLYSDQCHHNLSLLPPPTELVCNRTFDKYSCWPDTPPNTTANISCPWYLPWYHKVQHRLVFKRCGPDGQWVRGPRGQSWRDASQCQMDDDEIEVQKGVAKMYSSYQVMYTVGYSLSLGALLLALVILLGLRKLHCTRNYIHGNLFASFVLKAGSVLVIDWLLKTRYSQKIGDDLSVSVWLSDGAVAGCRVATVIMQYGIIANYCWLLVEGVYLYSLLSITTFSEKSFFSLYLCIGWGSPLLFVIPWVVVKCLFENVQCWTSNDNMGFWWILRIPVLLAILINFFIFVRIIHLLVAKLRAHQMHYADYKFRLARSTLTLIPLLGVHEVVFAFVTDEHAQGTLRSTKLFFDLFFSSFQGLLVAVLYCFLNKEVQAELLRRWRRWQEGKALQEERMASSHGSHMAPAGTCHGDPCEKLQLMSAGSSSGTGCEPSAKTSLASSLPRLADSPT
Sequence of Glucagon receptor (Homo sapiens, UniProt P47871) (P47871 whole entry): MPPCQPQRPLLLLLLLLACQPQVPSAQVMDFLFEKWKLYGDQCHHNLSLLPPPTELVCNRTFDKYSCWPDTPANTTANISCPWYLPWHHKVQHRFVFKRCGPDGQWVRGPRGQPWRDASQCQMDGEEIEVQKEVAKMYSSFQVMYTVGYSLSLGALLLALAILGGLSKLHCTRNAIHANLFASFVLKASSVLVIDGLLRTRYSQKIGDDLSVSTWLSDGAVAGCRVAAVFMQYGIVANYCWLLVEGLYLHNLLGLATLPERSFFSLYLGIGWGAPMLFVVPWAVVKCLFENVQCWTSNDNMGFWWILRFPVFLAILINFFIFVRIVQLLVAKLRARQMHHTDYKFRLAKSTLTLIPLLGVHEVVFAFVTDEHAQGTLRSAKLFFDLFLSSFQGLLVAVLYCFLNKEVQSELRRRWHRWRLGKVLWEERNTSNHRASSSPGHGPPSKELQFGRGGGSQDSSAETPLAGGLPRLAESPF
Sequence of Cytochrome P450 2D6 (P10635 whole entry): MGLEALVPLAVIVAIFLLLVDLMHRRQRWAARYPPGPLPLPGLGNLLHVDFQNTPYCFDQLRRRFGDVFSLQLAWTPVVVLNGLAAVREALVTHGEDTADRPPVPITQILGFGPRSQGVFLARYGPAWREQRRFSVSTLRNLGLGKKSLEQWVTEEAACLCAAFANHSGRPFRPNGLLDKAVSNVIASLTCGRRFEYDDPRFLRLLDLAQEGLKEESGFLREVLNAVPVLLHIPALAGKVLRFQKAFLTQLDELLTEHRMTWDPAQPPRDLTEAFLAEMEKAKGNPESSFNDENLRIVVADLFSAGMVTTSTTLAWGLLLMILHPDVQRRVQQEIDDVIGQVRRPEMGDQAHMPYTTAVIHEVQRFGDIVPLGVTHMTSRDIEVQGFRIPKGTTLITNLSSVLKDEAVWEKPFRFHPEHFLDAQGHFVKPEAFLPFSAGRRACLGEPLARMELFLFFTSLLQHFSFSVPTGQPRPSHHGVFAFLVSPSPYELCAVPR

In the case of `O=C(O)CCNC(=O)c1ccc(Cn2nc(-c3cc(Cl)cc(Cl)c3)cc2-c2ccc(OC(F)(F)F)cc2)cc1`, the AUC (Rattus norvegicus) is reported as 11 µM·kg·h/mg, the Activity (Mus musculus [1]) is reported as 51% and the concentration at 4 h [2] is reported as 0.13 µM. It also gave an IC50 [3] of 0.14 µM, an IC50 (Uncharacterized protein) of 0.4 µM and a half-life [4] of 10 h. For the same molecule, the IC50 (Glucagon receptor [5]) was 2.6 µM, the concentration at 4 h [6] was 0.6 µM and the IC50 (Cytochrome P450 2D6) was > 100 µM. It also gave a bioavailability [7] of 46%, an inhibition in vivo at 30 mg/kg (Mus musculus [8]) of 37% and a clearance [9] of 0.0294 L/h/kg. For the same molecule, the AUC (Canis familiaris) was 27 µM·kg·h/mg, the Cmax [10] was 7.7 µM and the Cmax [11] was 1.6 µM. The inhibition (Mus musculus [12]) was “Active”, the half-life [13] was 3.6 h and the AUC (Rhesus monkey [14]) was 30 µM·kg·h/mg. The clearance [15] was 0.0408 L/h/kg, the half-life [16] was 6.5 h and the AUC (Mus musculus [17]) was 0.73 µM·kg·h/mg. The inhibition (Mus musculus [18]) was “Active”, the Activity (Mus musculus [19]) was 51% and the concentration at 2 h [20] was 14.2 µM. The Activity (Oryctolagus cuniculus) was “inactive”, the half-life [21] was 2.3 h and the Activity (Homo sapiens) was “inactive”. The Vd [22] was 0.55 L/kg, the IC50 (Glucagon receptor [23]) was 0.11 µM and the inhibition (Rhesus monkey [24]) was “Active”. The IC50 [25] was > 7 µM, the Activity (Mus musculus [26]) was 87% and the IC50 [27] was 7.5 µM. For the same molecule, the clearance [28] was 0.366 L/h/kg, the Activity (Mus musculus [29]) was 64% and the clearance [30] was 0.096 L/h/kg.
